Measurements reported in ChEMBL document CHEMBL1130209, “A novel series of 2,5-substituted tryptamine derivatives as vascular 5HT1B/1D receptor antagonists” (J Med Chem, 1997).

Columns and labels:
[1] = target: T1, 5-hydroxytryptamine receptor 1A (Rattus norvegicus, UniProt P19327); experiment: Affinity pKi for 5-hydroxytryptamine 1A receptor was measured in rat cortex homogenates.; type: tissue-based
T1 sequence (P19327 whole entry): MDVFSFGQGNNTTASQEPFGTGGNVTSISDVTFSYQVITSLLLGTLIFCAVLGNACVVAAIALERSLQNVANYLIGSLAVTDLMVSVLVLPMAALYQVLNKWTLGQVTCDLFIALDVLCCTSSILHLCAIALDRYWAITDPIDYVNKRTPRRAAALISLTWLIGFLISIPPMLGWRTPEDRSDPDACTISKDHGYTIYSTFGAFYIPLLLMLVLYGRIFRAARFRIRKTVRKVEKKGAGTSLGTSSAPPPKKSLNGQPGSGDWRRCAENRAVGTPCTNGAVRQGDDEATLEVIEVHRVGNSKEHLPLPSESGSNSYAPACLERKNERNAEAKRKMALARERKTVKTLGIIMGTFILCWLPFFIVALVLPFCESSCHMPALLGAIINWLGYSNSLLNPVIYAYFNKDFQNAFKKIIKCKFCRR
Procedure, shortened: (§1)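 Competition binding with rat cortex homogenate: radioligand near its KD plus a wide range of test drug concentrations in duplicate, 30 min at 27 °C. Buffer 50 mM TRIS-HCl, 5 mM CaCl₂, 0.1% (w/v) ascorbate, 10 mM pargyline. Nonspecific binding defined with excess cold 5HT. Rapid filtration with ice-cold buffer wash, liquid scintillation count. pKi is the mean of at least three estimates.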

[2] = target: T2, 5-hydroxytryptamine receptor 2C (Rattus norvegicus, UniProt P08909); experiment: Affinity pKi for 5-hydroxytryptamine 2C receptor was measured in rat cortex homogenates.; type: tissue-based; procedure, shortened: as §1
T2 sequence (P08909 whole entry): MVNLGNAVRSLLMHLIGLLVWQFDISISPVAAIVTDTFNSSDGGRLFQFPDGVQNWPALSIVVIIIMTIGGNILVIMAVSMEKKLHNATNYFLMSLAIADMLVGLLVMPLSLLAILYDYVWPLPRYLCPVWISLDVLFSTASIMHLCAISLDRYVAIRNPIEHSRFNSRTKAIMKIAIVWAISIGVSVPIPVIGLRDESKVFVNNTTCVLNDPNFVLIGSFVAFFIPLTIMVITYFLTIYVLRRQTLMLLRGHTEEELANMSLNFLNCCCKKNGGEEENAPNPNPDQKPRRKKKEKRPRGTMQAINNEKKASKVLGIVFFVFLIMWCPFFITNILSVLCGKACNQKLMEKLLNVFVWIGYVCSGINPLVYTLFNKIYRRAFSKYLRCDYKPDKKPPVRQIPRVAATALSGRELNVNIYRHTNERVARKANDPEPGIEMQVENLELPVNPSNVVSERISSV

[3] = target: T3, Adrenergic receptor alpha-1 (Rattus norvegicus, UniProt P15823+P23944+P43140); experiment: Affinity pKi for Alpha-1 adrenergic receptor was measured in rat cortex homogenates; type: tissue-based; procedure, shortened: as §1
T3 sequence (P15823 whole entry): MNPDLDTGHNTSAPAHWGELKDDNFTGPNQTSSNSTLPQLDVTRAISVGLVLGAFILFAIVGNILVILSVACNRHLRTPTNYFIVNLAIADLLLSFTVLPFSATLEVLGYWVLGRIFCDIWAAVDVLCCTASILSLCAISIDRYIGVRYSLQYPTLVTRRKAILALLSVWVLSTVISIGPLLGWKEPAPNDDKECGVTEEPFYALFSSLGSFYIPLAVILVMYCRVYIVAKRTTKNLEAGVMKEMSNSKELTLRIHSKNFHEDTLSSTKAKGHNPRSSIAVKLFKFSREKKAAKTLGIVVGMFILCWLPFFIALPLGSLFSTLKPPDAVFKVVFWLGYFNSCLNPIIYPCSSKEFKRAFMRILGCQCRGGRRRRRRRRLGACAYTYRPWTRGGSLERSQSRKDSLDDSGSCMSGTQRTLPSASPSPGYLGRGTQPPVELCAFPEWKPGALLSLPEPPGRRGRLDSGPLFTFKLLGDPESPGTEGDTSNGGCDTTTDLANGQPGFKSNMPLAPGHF
T3 sequence (P23944 whole entry): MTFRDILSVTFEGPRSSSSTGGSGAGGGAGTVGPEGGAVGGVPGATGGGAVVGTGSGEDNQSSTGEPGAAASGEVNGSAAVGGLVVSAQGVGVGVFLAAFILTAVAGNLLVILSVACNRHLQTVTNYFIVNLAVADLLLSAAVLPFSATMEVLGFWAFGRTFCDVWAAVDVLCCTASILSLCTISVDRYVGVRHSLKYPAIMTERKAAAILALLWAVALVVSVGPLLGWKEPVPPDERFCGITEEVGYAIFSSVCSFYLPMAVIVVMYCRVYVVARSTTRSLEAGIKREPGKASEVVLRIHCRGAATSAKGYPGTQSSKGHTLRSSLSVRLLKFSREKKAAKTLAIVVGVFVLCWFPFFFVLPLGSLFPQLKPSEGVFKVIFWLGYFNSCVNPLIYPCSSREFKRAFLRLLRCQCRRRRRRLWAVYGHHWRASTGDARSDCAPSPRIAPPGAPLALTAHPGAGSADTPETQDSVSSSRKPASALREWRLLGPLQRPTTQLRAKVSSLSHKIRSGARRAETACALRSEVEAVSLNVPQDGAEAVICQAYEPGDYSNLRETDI
T3 sequence (P43140 whole entry): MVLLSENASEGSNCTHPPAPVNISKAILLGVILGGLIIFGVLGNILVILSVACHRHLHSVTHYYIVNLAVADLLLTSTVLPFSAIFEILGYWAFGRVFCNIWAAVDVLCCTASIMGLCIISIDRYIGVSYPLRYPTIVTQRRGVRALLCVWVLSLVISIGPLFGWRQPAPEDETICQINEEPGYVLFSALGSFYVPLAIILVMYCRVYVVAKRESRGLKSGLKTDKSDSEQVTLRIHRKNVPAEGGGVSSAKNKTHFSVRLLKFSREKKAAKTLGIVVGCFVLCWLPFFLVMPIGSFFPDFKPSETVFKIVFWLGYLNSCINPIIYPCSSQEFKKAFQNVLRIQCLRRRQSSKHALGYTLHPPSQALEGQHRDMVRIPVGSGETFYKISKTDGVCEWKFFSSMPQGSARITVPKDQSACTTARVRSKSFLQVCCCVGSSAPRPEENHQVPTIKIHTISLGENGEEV

[4] = target: Adrenergic receptor alpha-1 (Homo sapiens) (UniProt P35348+P25100+P35368); experiment: The dissociation equilibrium constant (pKB=-log KB) of compound was determined against the Alpha-1 adrenergic receptor in the rabbit thoracic aorta; type: tissue-based; settings: Oryctolagus cuniculus, target entry is the homologue from another species
Procedure, shortened: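 Rabbit thoracic aorta rings (3 mm) given pargyline 500 μM for 30 min and tensioned twice to 3.0 g. L-phenylephrine 10 μM checks viability and gives the reference contracture. After washout, test compound at 30 μM for 60 min, then a cumulative L-phenylephrine curve.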

D(1A) dopamine receptor = D(1A) dopamine receptor (Rattus norvegicus, UniProt P18901); experiment: Affinity pKi for Dopamine receptor D1 was measured in rat cortex homogenates.; type: tissue-based; procedure, shortened: as §1
[5] = target: Histamine H1 receptor (Homo sapiens) (UniProt P35367); experiment: The dissociation equilibrium constant (pKB=-log KB) of compound was determined against the Histamine H1 receptor in the rabbit thoracic aorta; type: tissue-based; settings: Oryctolagus cuniculus, target entry is the homologue from another species
Adrenergic receptor beta = Adrenergic receptor beta (Rattus norvegicus, UniProt P18090+P10608+P26255); experiment: Affinity pKi for Beta adrenergic receptor was measured in rat cortex homogenates; procedure, shortened: as §1

Chain of D(1A) dopamine receptor (P18901 whole entry): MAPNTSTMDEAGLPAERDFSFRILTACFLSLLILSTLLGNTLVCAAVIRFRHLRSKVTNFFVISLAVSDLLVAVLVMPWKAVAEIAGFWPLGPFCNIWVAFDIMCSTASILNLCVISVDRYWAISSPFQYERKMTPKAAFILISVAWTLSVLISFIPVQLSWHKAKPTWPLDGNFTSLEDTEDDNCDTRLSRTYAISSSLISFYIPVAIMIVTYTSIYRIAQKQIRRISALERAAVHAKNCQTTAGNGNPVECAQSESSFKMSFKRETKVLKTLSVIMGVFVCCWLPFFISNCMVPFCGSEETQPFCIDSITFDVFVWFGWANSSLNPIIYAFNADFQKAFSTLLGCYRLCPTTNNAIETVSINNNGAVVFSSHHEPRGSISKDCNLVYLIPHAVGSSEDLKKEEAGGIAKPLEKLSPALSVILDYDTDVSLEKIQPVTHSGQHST
Chain of Histamine H1 receptor (Homo sapiens) (P35367 whole entry): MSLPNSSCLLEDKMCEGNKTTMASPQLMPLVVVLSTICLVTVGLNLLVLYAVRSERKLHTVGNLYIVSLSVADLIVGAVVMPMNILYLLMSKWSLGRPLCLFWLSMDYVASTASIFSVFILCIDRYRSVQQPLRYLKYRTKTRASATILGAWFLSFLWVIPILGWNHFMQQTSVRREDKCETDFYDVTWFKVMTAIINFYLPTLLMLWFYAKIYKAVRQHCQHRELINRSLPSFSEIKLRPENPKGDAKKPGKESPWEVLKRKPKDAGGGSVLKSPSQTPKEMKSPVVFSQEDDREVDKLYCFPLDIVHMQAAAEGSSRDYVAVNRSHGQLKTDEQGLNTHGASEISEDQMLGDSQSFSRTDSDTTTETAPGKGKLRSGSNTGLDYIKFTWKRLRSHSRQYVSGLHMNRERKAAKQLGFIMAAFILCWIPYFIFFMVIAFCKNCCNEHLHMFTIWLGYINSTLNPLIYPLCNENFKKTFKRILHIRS

CCOC(=O)c1[nH]c2ccc(CCN3C(=O)CNC3=O)cc2c1CCN(C)C
Ki [1]: 9.33 µM
Ki [2]: 5.5 µM
Log Ki [3]: -4.95
pKB [4]: 5.43
Ki (D(1A) dopamine receptor): 32.4 µM
pKB [5]: < 5
Log Ki (Adrenergic receptor beta): -4.34
